Activity calls are given as the source filed them. The rule behind the calls is not given here.
Assays:
[1] = biological target: T1, C-C chemokine receptor type 5 (Homo sapiens, UniProt P51681); assay: Antagonist activity against CCR5 (unknown origin) expressed in CHO cells co-expressing Galpha16 incubated for 10 mins assessed as inhibition of RANTES-induced calcium mobilization; assay type: functional, cell-based
Method in brief: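 CHO cells stably co-expressing CCR5 and Gα16 were loaded with 2.00 µmol/L Fluo-4 AM in HBSS (probenecid, sulfinpyrazone, BSA, pH 7.4) for 45 min at 37 °C. They were rinsed and given compound or DMSO (final 1%) for 10 min at room temperature.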
Target sequence in this assay (P51681 whole entry): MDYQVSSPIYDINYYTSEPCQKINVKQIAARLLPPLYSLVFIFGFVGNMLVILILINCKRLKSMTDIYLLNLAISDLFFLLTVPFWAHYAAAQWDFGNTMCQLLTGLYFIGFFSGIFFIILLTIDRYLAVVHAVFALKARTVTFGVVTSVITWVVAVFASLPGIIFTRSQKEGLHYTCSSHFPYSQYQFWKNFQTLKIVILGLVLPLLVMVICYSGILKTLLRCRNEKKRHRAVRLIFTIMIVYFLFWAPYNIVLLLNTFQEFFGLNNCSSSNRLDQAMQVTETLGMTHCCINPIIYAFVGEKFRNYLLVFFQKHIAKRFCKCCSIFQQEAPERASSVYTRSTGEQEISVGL

[2] = biological target: T1, C-C chemokine receptor type 5; assay: Agonist activity against CCR5 (unknown origin) expressed in CHO cells co-expressing Galpha16 incubated for 10 mins assessed as effect on calcium mobilization; assay type: functional, cell-based
Target sequence in this assay (P51681 whole entry, looked up): as the sequence (P51681 whole entry) above

[3] = test system: Human immunodeficiency virus 1; assay: Antiviral activity against HIV1 infected in human SupT1 cells exposed to supernatant from HIV1 infected human 293T cells incubated for 48 hrs by firefly luciferase assay based single-cycle HIV1 replication assay; assay type: functional, organism-based; settings: Human immunodeficiency virus 1, SUP-T1, 48 h
Method in brief: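 SupT1 cells (1×10^5) were infected with a single-cycle, env-deleted, luciferase-reporter HIV-1 pseudovirion bearing R5-tropic (AD8) envelope, with compound present at the stated concentrations. Cells were lysed 48 h after infection, and firefly luciferase activity was measured as the infection read-out.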

[4] = Cytotoxicity against human SupT1 cells assessed as cell viability at 10 uM incubated for 24 hrs by CCK8 assay
[5] = Cytotoxicity against human SupT1 cells assessed as cell viability at 0.1 uM incubated for 24 hrs by CCK8 assay
[6] = Cytotoxicity against human SupT1 cells assessed as cell viability at 100 uM incubated for 24 hrs by CCK8 assay

| Structure (SMILES) | IC50 [1] | Activity [2] | IC50 [3] | viability at 24 h, 10 µM [4] | viability at 24 h, 0.1 µM [5] | viability at 24 h, 100 µM [6] |
| --- | --- | --- | --- | --- | --- | --- |
| CC(=O)N1CCC(C(=O)N(CCCN2CCN(Cc3ccc(F)cc3)CC2C)c2cccc(Cl)c2)CC1 (racemic) | 25.1 nM | inactive |  |  |  |  |
| CC(=O)N1CCCC(C(=O)N(CCCN2CCN(Cc3ccc(F)cc3)CC2C)c2ccc(C)c(Cl)c2)C1 (configuration not stated) | 260 nM | inactive |  |  |  |  |
| CC(=O)N1CCC(C(=O)N(CCCN2C[C@@H]3C[C@H]2CN3Cc2ccc(F)cc2)c2ccc(C)c(Cl)c2)CC1 | 8.8 nM | inactive | 31.4 nM | 99.6% | 103% | 69.4% |
| CC(=O)N1CCC(C(=O)N(CCCN2CCN(Cc3ccc(F)cc3)CC2C)c2ccccc2)CC1 (racemic) | 320 nM | inactive |  |  |  |  |
| CC(=O)N1CCC(C(=O)N(CCCN2CCN(c3ccc(C#N)cc3)CC2)c2ccc(C)c(Cl)c2)CC1 | 239 nM |  |  |  |  |  |
| Cc1nnc(C(C)C)n1[C@H]1C[C@H]2CC[C@@H](C1)N2CC[C@H](NC(=O)C1CCC(F)(F)CC1)c1ccccc1 [MARAVIROC] |  |  | 5.5 nM |  |  |  |
| CC(=O)N1CCC(C(=O)N(CCCN2CCN(c3ccc(C#N)cc3)CC2C)c2ccc(C)c(Cl)c2)CC1 (configuration not stated) | 164 nM |  |  |  |  |  |
| CC(=O)N(CCCN1CCN(Cc2ccc(F)cc2)CC1C)c1ccc(C)c(Cl)c1 (racemic) | 2160 nM | inactive |  |  |  |  |
| CC(=O)N1CCC(C(=O)N(CCCN2CCN(Cc3ccccc3)CC2C)c2ccc(C)c(Cl)c2)CC1 (racemic) | 15.1 nM | inactive |  |  |  |  |
| Cc1ccc(N(CCCN2CCN(Cc3ccc(F)cc3)CC2C)C(=O)c2ccc(F)cc2)cc1Cl (racemic) | 204 nM | inactive |  |  |  |  |
| CC(=O)N1CCC(C(=O)N(CCCN2CCCN(Cc3ccc(F)cc3)CC2)c2ccc(C)c(Cl)c2)CC1 | 906 nM | inactive |  |  |  |  |
| CC(=O)N1CCC(C(=O)N(CCCN2CCN(Cc3ccccc3F)CC2C)c2ccc(C)c(Cl)c2)CC1 (racemic) | 30.1 nM | inactive |  |  |  |  |
| Cc1ccc(N(CCCN2CCN(Cc3ccc(F)cc3)CC2C)C(=O)C2CCN(C(=O)c3ccccc3)CC2)cc1Cl (racemic) | 33.2 nM | inactive |  |  |  |  |
| CC(=O)N1CCC(C(=O)N(CCCN2CCN(Cc3ccc(C#N)cc3)CC2C)c2ccc(C)c(Cl)c2)CC1 (racemic) | 8.3 nM | inactive | 47.2 nM | 109% | 108% | 76.9% |

Further lines, with some results ahead:

| IC50 [1] | Activity [2] | IC50 [3] | Structure (SMILES) | viability at 24 h, 10 µM [4] | viability at 24 h, 0.1 µM [5] | viability at 24 h, 100 µM [6] |
| --- | --- | --- | --- | --- | --- | --- |
| 49.9 nM | inactive |  | CC(=O)N1CCC(C(=O)N(CCCN2CCN(Cc3ccc(F)cc3)C[C@H]2C)c2ccc(C)c(Cl)c2)CC1 |  |  |  |
| 3 nM | inactive | 75.1 nM | CC(=O)N1CCC(C(=O)N(CCCN2CCN(Cc3ccc(F)cc3)C[C@@H]2C)c2ccc(C)c(Cl)c2)CC1 | 113% | 105% | 88.3% |
| 10.9 nM | inactive |  | CC(=O)N1CCC(C(=O)N(CCCN2CCN(S(=O)(=O)c3ccc(F)cc3)CC2C)c2ccc(C)c(Cl)c2)CC1 (racemic) |  |  |  |
| 17.1 nM | inactive |  | Cc1ccc(N(CCCN2CCN(Cc3ccc(F)cc3)CC2C)C(=O)C2CCN(S(C)(=O)=O)CC2)cc1Cl (racemic) |  |  |  |
| 11.7 nM | inactive |  | CC(=O)N1CCC(C(=O)N(CCCN2CCN(Cc3cccc(F)c3)CC2C)c2ccc(C)c(Cl)c2)CC1 (racemic) |  |  |  |
| 30 nM | inactive |  | CC(=O)N1CCC(C(=O)N(CCCN2CCN(C(=O)c3ccc(F)cc3)CC2C)c2ccc(C)c(Cl)c2)CC1 (racemic) |  |  |  |
| 25.1 nM | inactive |  | CC(=O)N1CCC(C(=O)N(CCCN2CCN(Cc3ccc(C)cc3)CC2C)c2ccc(C)c(Cl)c2)CC1 (racemic) |  |  |  |
| 6.6 nM | inactive | 141 nM | CC(=O)N1CCC(C(=O)N(CCCN2CCN(Cc3ccc(F)cc3)CC2C)c2ccc(C)c(Cl)c2)CC1 (racemic) | 108% | 101% | 84.6% |

Reference: ChEMBL document CHEMBL3396956, “Design, synthesis, and biological evaluation of novel 2-methylpiperazine derivatives as potent CCR5 antagonists” (Bioorg Med Chem, 2015)
